Bioassay records: PubChem BioAssay, The Scripps Research Institute Molecular Screening Center
Most compounds without a hit are left out; they make up all but 4.6% or so of the library.
GPR7 antagonist – antagonists of human GPR7 (neuropeptides B/W receptor 1); GPR7-expressing cells, fluorescence antagonist assay; 1.1% of 290,000 active; AID 1861; P48145; inhibition, % at 4.4 µM; in the data active = inhibition above about 16%, passing the limit was not always enough;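 also: cells stimulated with the agonist NPW; 0% = agonist with vehicle and 100% = vehicle without agonist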
Target sequence (P48145 whole entry, looked up): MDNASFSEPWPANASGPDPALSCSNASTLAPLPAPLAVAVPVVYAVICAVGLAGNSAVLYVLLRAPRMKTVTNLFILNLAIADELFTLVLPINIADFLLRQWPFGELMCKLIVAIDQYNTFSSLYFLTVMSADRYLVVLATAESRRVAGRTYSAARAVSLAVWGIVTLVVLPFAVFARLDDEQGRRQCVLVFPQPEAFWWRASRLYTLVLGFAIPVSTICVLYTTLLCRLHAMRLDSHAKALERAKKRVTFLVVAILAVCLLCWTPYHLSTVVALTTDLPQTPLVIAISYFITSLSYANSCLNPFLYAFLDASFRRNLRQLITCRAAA
TAAR1 ag – human TAAR1 agonism; Q96RJ0; CHO RD-HGA16 TAAR1, Fluo-8 calcium fluorescence; vehicle wells 0%, saturating PEA agonist 100%; activation, % at 3 µM; 0.99% of 360,000 active; AID 624467;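 active = activation above the mean activation of all test compounds in the run plus 3 SD, cut at about 38% in these data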
Target sequence (Q96RJ0 whole entry, looked up): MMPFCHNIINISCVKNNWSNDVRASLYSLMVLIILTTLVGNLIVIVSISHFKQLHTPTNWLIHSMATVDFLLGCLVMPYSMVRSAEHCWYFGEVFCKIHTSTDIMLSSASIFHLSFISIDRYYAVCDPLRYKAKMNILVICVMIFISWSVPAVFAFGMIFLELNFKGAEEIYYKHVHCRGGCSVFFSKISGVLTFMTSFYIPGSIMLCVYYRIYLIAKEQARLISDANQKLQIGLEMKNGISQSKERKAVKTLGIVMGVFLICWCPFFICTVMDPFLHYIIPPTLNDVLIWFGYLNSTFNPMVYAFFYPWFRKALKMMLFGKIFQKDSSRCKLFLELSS
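Test system: RD-HGA16 (CHO) cells co-expressing Gα16 and hTAAR1 | Doses: Single dose, 3 µM | Schedule: 17-24 h seeding, 75 min 37 °C dye, 30 min RT | Evaluation: % activation from peak over basal fluorescence ratio, DMSO-to-PEA scaled | Technique: Kinetic Fluo-8 calcium fluorescence | Benchmarks: Low control DMSO, high control PEA (EC100)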
TAAR1 antag – antagonists of human TAAR1 | Q96RJ0 | CHO RD-HGA16 TAAR1, Fluo-8 calcium fluorescence, antagonist | inhibition, % at 3 µM | 1.5% of 360,000 active | AID 624466;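 active = inhibition above a per-plate cutoff, the mean inhibition of test compounds on that plate plus 3 SD, cut at about 49% in these data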;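 also: 0% = DMSO plus EC80 beta-PEA response and 100% = DMSO alone without agonist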
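Assay system: CHO-derived RD-HGA16 cells stably expressing human TAAR1 plus Gα16. Timing: 140 s kinetic read after compound, 140 s after agonist. Technique: kinetic Fluo-8 calcium fluorescence measurement. Measure: % inhibition of agonist calcium response.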
OX1R antag-1 – blocks the human orexin 1 receptor | O43613 | CHO/OX1R cells, Fluo-8 calcium fluorescence, orexin A | inhibition, % at 5 µM | 0.43% of 330,000 active | AID 434989;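 active = inhibition above its plate's threshold, mean inhibition of all tested compounds on the plate plus 3 SD, cut at about 37% in these data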;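 also: 0% = orexin A challenge wells and 100% = SB-334867-A antagonist wells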
CHO parental Ca – counter-screen for OX1R antagonists: effect in parental CHO cells. inhibition, % at 5.6 µM. parental CHO-K1, ATP-induced calcium, Fluo-8 fluorescence. 0.63% of 330,000 active;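 active = inhibition above that plate's mean sample inhibition plus 3 SD, cut at about 26% in these data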;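 also: 0% = ATP-challenged DMSO wells and 100% = DMSO wells without ATP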
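Measured by: calcium-sensitive Fluo-8 fluorescence / Test system: CHO parental line / Controls: ATP-challenged DMSO wells low, unchallenged DMSO wells high / Measure: % inhibition / Compound: single nominal dose of 5.6 µM per compound / Replicates: single well per compound, no replicates / Reagent: ATP as calcium-mobilizing challenge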
OX1R antag-2 – OX1R (human) antagonism; inhibition, % at 6.6 µM; O43613; 1.8% of 330,000 active; OX1R-expressing cells, FRET antagonist read-out; in the data active = inhibition mostly above about 38%, no sharp cut-off; inactive = mostly below about 40%;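 also: 0% = agonist challenge alone and 100% = reference antagonist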
TAAR1 ag conf – confirmation of human TAAR1 agonists. shares compounds with TAAR1 ag. CHO RD-HGA16 TAAR1, Fluo-8 calcium fluorescence; scaled: DMSO 0%, maximal phenethylamine 100%. activation, % at 3 µM. 82% of 2,400 active. AID 651783;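 active = activation above a cutoff set at the run's mean compound activation plus 3 SD, cut at about 39% in these data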
Ga16 nonsel ag – nonselective agonist in parental cells, TAAR1 agonist counter-screen. shares compounds with TAAR1 ag. CHO-Ga16 parental, Fluo-8 calcium fluorescence; normalized to maximal ATP response, DMSO zero. activation, % at 3 µM. 50% of 2,400 active;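 active = activation above the run cutoff, the mean activation over all tested wells plus 3 SD, cut at about 12% in these data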;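 also: 0% = DMSO wells and 100% = maximal ATP response on the peak over basal ratio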
TAAR1 desens – TAAR1 response desensitization, agonist counter-screen; 46% of 2,400 active; inhibition, % at 3 µM; AID 651951; shares compounds with TAAR1 ag; CHO RD-HGA16 hTAAR1, Fluo-8 calcium, beta-PEA response inhibition;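 active = inhibition above the run cutoff, the mean inhibition of all test compounds plus 3 SD, cut at about 49% in these data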;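 also: beta-PEA stimulus applied at its EC80; loss of beta-PEA calcium signal after compound pretreatment read as receptor desensitization; 0% = DMSO with beta-PEA at EC80 and 100% = DMSO alone without agonist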
Ga16 antag count – counter-screen for TAAR1 agonists: nonselective Ga16 antagonists. shares compounds with TAAR1 ag. CHO-Ga16 ATP-induced calcium, Fluo-8 fluorescence. inhibition, % at 3 µM. 39% of 2,400 active;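 active = inhibition above the plate's mean compound inhibition plus 3 SD, computed per plate, cut at about 22% in these data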;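 also: 0% = EC80 ATP with DMSO and 100% = DMSO wells without ATP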
Active calls of the source: *.

`COC(=O)C1=C(c2ccc(OC(F)(F)F)cc2)C[C@@H]2CC[C@H]1N2C(=O)NC1CC1` gave TAAR1 ag 7.8, TAAR1 antag 14.9, OX1R antag-1 -9.2, CHO parental Ca -10.1 and OX1R antag-2 3.7.
For CCOc1ccc([N+](=O)[O-])cc1CNCCc1ccccc1 the results were GPR7 antagonist 44.1*, TAAR1 ag 51.8*, TAAR1 antag 26.7, OX1R antag-1 -27.4, CHO parental Ca -14.2, OX1R antag-2 38.5, TAAR1 ag conf 65.7*, Ga16 nonsel ag 2.1, TAAR1 desens 50.5* and Ga16 antag count 17.6.
c1ccc(Cc2cnc(N3CCNCC3)nc2)cc1 was read as TAAR1 ag 44.6*, TAAR1 antag -17.6, TAAR1 ag conf 58.2*, Ga16 nonsel ag -0.1, TAAR1 desens 19.0 and Ga16 antag count 5.5.
Cc1ccccc1CCNCc1ccc(Br)cc1 was read as GPR7 antagonist 2.0, TAAR1 ag 70.5*, TAAR1 antag 50.1*, OX1R antag-1 -13.3, CHO parental Ca -5.3, OX1R antag-2 5.3, TAAR1 ag conf 93.0*, Ga16 nonsel ag 13.7*, TAAR1 desens 66.6* and Ga16 antag count 11.9.
`c1ccc(C2CC2)c(OCC2=NCCN2)c1` gave TAAR1 ag 23.5, TAAR1 antag -14.6, OX1R antag-1 -10.4, CHO parental Ca -0.6 and OX1R antag-2 9.5.
Screening c1cc(OCCN2CC2)ccn1 returned TAAR1 ag 3.1 and TAAR1 antag -21.8.
For CC(Cc1ccccc1)NC(=O)/C=C/C(=O)O (stereo unspecified) the results were GPR7 antagonist -4.2, OX1R antag-1 10.9, CHO parental Ca 3.7, OX1R antag-2 1.8, Ga16 nonsel ag 1.7 and Ga16 antag count 1.7.
For CCCCCc1nc2c(c(=O)c3ccccc3n2C)c(=O)n1C1CCCCCC1 the results were GPR7 antagonist -4.0, TAAR1 ag 124.5*, TAAR1 antag 84.9*, OX1R antag-1 -7.8, CHO parental Ca -15.0, OX1R antag-2 18.8, TAAR1 ag conf 121.7*, Ga16 nonsel ag 95.9*, TAAR1 desens 92.9* and Ga16 antag count 84.6*.
`COc1ccc(CNCCc2cccc(F)c2)c2ccccc12` gave GPR7 antagonist 17.2.
COc1cc(OC)c(OC)cc1CNCCc1cccc(F)c1 was read as GPR7 antagonist -5.5, TAAR1 ag 78.7*, TAAR1 antag 35.3, OX1R antag-1 -15.3, CHO parental Ca -15.3, OX1R antag-2 6.0, TAAR1 ag conf 77.7*, Ga16 nonsel ag 11.6*, TAAR1 desens 36.3 and Ga16 antag count 2.2.
c1ccc2cc(CC3=NCCN3)ccc2c1 was read as GPR7 antagonist -3.0, TAAR1 ag 87.1*, TAAR1 antag 66.1*, OX1R antag-1 -12.3, CHO parental Ca -20.7, OX1R antag-2 16.6, TAAR1 ag conf 98.1*, Ga16 nonsel ag 3.0, TAAR1 desens 86.7* and Ga16 antag count 3.7.
Screening Nc1c(C(=O)NCCc2ccccc2)c2nc3ccccc3nc2n1CCN1CCOCC1 returned GPR7 antagonist 2.5, TAAR1 ag 71.1*, TAAR1 antag 73.6*, OX1R antag-1 24.2, CHO parental Ca 19.3, OX1R antag-2 12.4, TAAR1 ag conf 31.9, Ga16 nonsel ag 13.0*, TAAR1 desens 47.1 and Ga16 antag count 43.3*.
COc1ccc2[nH]c3c(c2c1)CCNC3 was read as TAAR1 ag 44.3*, TAAR1 antag -14.5, OX1R antag-1 -2.3, CHO parental Ca -10.6, OX1R antag-2 2.0, TAAR1 ag conf 59.2*, Ga16 nonsel ag 0.3, TAAR1 desens 27.4 and Ga16 antag count 5.3.
`CCOc1ccccc1CNCCc1ccc2c(c1)OCO2` gave GPR7 antagonist 5.9, TAAR1 ag 0.3, TAAR1 antag -10.4, OX1R antag-1 -29.5, CHO parental Ca -15.6 and OX1R antag-2 14.4.
`CCCCCc1nc2ccccc2c(=O)n1-c1ccccc1[N+](=O)[O-]` gave GPR7 antagonist -0.8, TAAR1 ag -1.1, TAAR1 antag -12.8, OX1R antag-1 -40.5, CHO parental Ca -21.1 and OX1R antag-2 12.3.
`CC(C)(C)C(=O)C(Oc1ccc(Cl)cc1)n1cncn1` (stereo unspecified) gave TAAR1 ag -1.1 and TAAR1 antag -10.4.
Screening COc1ccc(CCNC(=O)c2c(N)n(CCN3CCOCC3)c3nc4ccccc4nc23)cc1 returned GPR7 antagonist -17.4, TAAR1 ag 15.5, TAAR1 antag 48.1, OX1R antag-1 -30.4, CHO parental Ca -19.0 and OX1R antag-2 45.4.
For c1cnc(N2CCNCC2)nc1 the results were GPR7 antagonist -10.4, TAAR1 ag 23.4, TAAR1 antag -19.6, OX1R antag-1 -7.5, CHO parental Ca -6.3 and OX1R antag-2 16.8.
CCC(=NCc1ccco1)c1c(O)n(C)c(=O)n(C)c1=O was read as GPR7 antagonist -10.0, TAAR1 ag 21.2, TAAR1 antag -15.2, OX1R antag-1 11.6, CHO parental Ca -9.7 and OX1R antag-2 5.5.
`c1ccc2c(c1)CC1CNCc3cccc(c31)S2` (stereo unspecified) gave GPR7 antagonist 19.5, TAAR1 ag 72.8*, TAAR1 antag 6.2, OX1R antag-1 -13.2, CHO parental Ca -2.4, OX1R antag-2 6.1, TAAR1 ag conf 93.4*, Ga16 nonsel ag 4.5, TAAR1 desens 79.0* and Ga16 antag count -3.4.
`NCCc1ccc(O)cc1` gave GPR7 antagonist -6.4, TAAR1 ag 118.2*, TAAR1 antag 88.9*, OX1R antag-1 4.4, CHO parental Ca 9.9, OX1R antag-2 9.9, TAAR1 ag conf 98.7*, Ga16 nonsel ag 2.7, TAAR1 desens 94.2* and Ga16 antag count 1.3.
`CCOc1ccc(NC(=O)c2c(C)nn(Cc3ccccc3)c2Cl)cc1` gave GPR7 antagonist 2.8, TAAR1 ag 53.7*, TAAR1 antag 63.6*, OX1R antag-1 -26.5, CHO parental Ca -6.6, OX1R antag-2 2.0, TAAR1 ag conf 78.7*, Ga16 nonsel ag 43.3*, TAAR1 desens 75.7* and Ga16 antag count 46.3*.
Cc1c(N=Nc2c(O)n(Cc3ccccc3)c(=O)[nH]c2=O)c(=O)n(-c2ccccc2)n1C was read as GPR7 antagonist 1.1, TAAR1 ag 2.7, TAAR1 antag 12.9, OX1R antag-1 -21.4, CHO parental Ca -17.9 and OX1R antag-2 31.0.
